Measurements published in ChEMBL document CHEMBL4390663, “Cationic biaryl 1,2,3-triazolyl peptidomimetic amphiphiles: synthesis, antibacterial evaluation and preliminary mechanism of action studies” (Eur J Med Chem, 2019).

Assays:
Format in all cases: functional
Clostridioides difficile [1] = experiment: Antibacterial activity against Clostridium difficile NSW132 RT027 incubated for 48 hrs by CLSI method; settings: NSW132 RT027, 48 h
How it was run: (§1)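 Broth microdilution per CLSI anaerobe method in pre-reduced (2-4 h) Brucella broth with haemin and vitamin K, 35 °C anaerobically for 48 h. Compounds from 5 mg/mL DMSO stocks, twofold dilutions in water mixed with double-strength broth; final 0.25–128 μg/mL. […] Triplicate; modal MIC read visually as lowest concentration inhibiting growth.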

Clostridioides difficile [2] = experiment: Antibacterial activity against Clostridium difficile ATCC 700057 incubated for 48 hrs by CLSI method; settings: ATCC 700057, 48 h; how it was run: as §1
Streptococcus pneumoniae = experiment: Antibacterial activity against Streptococcus pneumoniae ATCC 49619 incubated for 24 hrs by CLSI method; settings: ATCC 49619, 24 h
How it was run: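 CLSI broth microdilution in MHB with 2.5% lysed horse blood, 5% CO2, 35 °C, 24 h. Compounds from 5 mg/mL DMSO stocks diluted in water plus double-strength broth; final 0.25–128 μg/mL. […] Triplicate; modal MIC read visually as lowest growth-inhibiting concentration.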

Staphylococcus aureus [3] = experiment: Antimicrobial activity against Staphylococcus aureus ATCC 29213 incubated for 24 hrs by CLSI method; settings: ATCC 29213, 24 h
How it was run: (§2)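 Broth microdilution per CLSI aerobic guidance in Mueller Hinton broth, ambient air, 35 °C for 24 h. DMSO stocks were diluted in water, then serially diluted with double-strength broth inoculum added, for final 0.25–128 μg/mL. […] MIC was read visually as the lowest concentration inhibiting growth; the modal value of triplicates was recorded.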

Staphylococcus aureus [4] = experiment: Antibacterial activity against methicillin-resistant Staphylococcus aureus NCTC 10442 incubated for 24 hrs by CLSI method; settings: NCTC 10442, 24 h; how it was run: as §2
Enterococcus faecalis = experiment: Antibacterial activity against Enterococcus faecalis ATCC 29212 incubated for 24 hrs by CLSI method; settings: ATCC 29212, 24 h

Compound: CC(C)CCOc1ccc2ccccc2c1-c1c(OCc2cn(C[C@@H](CCCCN)NC(=O)c3cccs3)nn2)ccc2ccccc12.Cl
- MIC (Clostridioides difficile [1]): 64 µg/mL
- MIC (Clostridioides difficile [2]): 32 µg/mL
- MIC (Streptococcus pneumoniae): 16 µg/mL
- MIC (Staphylococcus aureus [3]): 8 µg/mL
- MIC (Staphylococcus aureus [4]): 8 µg/mL
- MIC (Enterococcus faecalis): 8 µg/mL

Compound: CC(C)CCOc1ccc2ccccc2c1-c1c(OCc2cn(C[C@@H](CCCCN)NC(=O)c3ccc4ccccc4c3)nn2)ccc2ccccc12.Cl
- MIC (Clostridioides difficile [1]): 64 µg/mL
- MIC (Clostridioides difficile [2]): 64 µg/mL
- MIC (Streptococcus pneumoniae): 32 µg/mL
- MIC (Staphylococcus aureus [3]): 16 µg/mL
- MIC (Staphylococcus aureus [4]): 16 µg/mL
- MIC (Enterococcus faecalis): 8 µg/mL

Compound: CC(C)CCOc1ccc2ccccc2c1-c1c(OCc2cn(C[C@@H](CCCCN)NC(=O)C3=CCCCC3)nn2)ccc2ccccc12.Cl
- MIC (Clostridioides difficile [1]): 32 µg/mL
- MIC (Clostridioides difficile [2]): 32 µg/mL
- MIC (Streptococcus pneumoniae): 16 µg/mL
- MIC (Staphylococcus aureus [3]): 8 µg/mL
- MIC (Staphylococcus aureus [4]): 8 µg/mL
- MIC (Enterococcus faecalis): 8 µg/mL

Compound: CC(C)CCOc1ccc2ccccc2c1-c1c(OCc2cn(C[C@@H](CCCCN)NC(=O)C3CC3)nn2)ccc2ccccc12.Cl
- MIC (Clostridioides difficile [1]): 64 µg/mL
- MIC (Clostridioides difficile [2]): 16 µg/mL
- MIC (Streptococcus pneumoniae): 16 µg/mL
- MIC (Staphylococcus aureus [3]): 8 µg/mL
- MIC (Staphylococcus aureus [4]): 8 µg/mL
- MIC (Enterococcus faecalis): 8 µg/mL

Compound: CC(C)CCOc1ccc2ccccc2c1-c1c(OCc2cn(C[C@@H](CCCCN)NC(=O)C3=CCCC3)nn2)ccc2ccccc12.Cl
- MIC (Clostridioides difficile [1]): 64 µg/mL
- MIC (Clostridioides difficile [2]): 32 µg/mL
- MIC (Streptococcus pneumoniae): 16 µg/mL
- MIC (Staphylococcus aureus [3]): 8 µg/mL
- MIC (Staphylococcus aureus [4]): 8 µg/mL
- MIC (Enterococcus faecalis): 8 µg/mL

Compound: CC(C)CCOc1ccc2ccccc2c1-c1c(OCc2cn(C[C@@H](CCCCN)NC(=O)C3(N)CCOCC3)nn2)ccc2ccccc12.Cl.Cl
- MIC (Clostridioides difficile [1]): 64 µg/mL
- MIC (Clostridioides difficile [2]): 32 µg/mL
- MIC (Streptococcus pneumoniae): 16 µg/mL
- MIC (Staphylococcus aureus [3]): 16 µg/mL
- MIC (Staphylococcus aureus [4]): 16 µg/mL
- MIC (Enterococcus faecalis): 16 µg/mL

Compound: CC(C)CCOc1ccc2ccccc2c1-c1c(OCc2cn(C[C@@H](CCCCN)NC(=O)CC(C)C)nn2)ccc2ccccc12.Cl
- MIC (Clostridioides difficile [1]): 32 µg/mL
- MIC (Clostridioides difficile [2]): 16 µg/mL
- MIC (Streptococcus pneumoniae): 16 µg/mL
- MIC (Staphylococcus aureus [3]): 8 µg/mL
- MIC (Staphylococcus aureus [4]): 8 µg/mL
- MIC (Enterococcus faecalis): 8 µg/mL

Compound: CC(C)CCOc1ccc2ccccc2c1-c1c(OCc2cn(C[C@@H](CCCCN)NC(=O)[C@@H](CCCNC(=N)N)NC(=O)OCC3c4ccccc4-c4ccccc43)nn2)ccc2ccccc12.Cl.Cl
- MIC (Clostridioides difficile [1]): 64 µg/mL
- MIC (Clostridioides difficile [2]): 32 µg/mL
- MIC (Streptococcus pneumoniae): 8 µg/mL
- MIC (Staphylococcus aureus [3]): 8 µg/mL
- MIC (Staphylococcus aureus [4]): 8 µg/mL
- MIC (Enterococcus faecalis): 8 µg/mL

Compound: CC(C)CCOc1ccc2ccccc2c1-c1c(OCc2cn(C[C@@H](CCCCN)NC(=O)CCCc3ccccc3)nn2)ccc2ccccc12.Cl
- MIC (Clostridioides difficile [1]): 64 µg/mL
- MIC (Clostridioides difficile [2]): 32 µg/mL
- MIC (Streptococcus pneumoniae): 32 µg/mL
- MIC (Staphylococcus aureus [3]): 8 µg/mL
- MIC (Staphylococcus aureus [4]): 16 µg/mL
- MIC (Enterococcus faecalis): 8 µg/mL

Compound: Cc1ccc(CC(=O)N[C@H](CCCCN)Cn2cc(COc3ccc4ccccc4c3-c3c(OCCC(C)C)ccc4ccccc34)nn2)cc1.Cl
- MIC (Clostridioides difficile [1]): 32 µg/mL
- MIC (Clostridioides difficile [2]): 16 µg/mL
- MIC (Streptococcus pneumoniae): 32 µg/mL
- MIC (Staphylococcus aureus [3]): 8 µg/mL
- MIC (Staphylococcus aureus [4]): 8 µg/mL
- MIC (Enterococcus faecalis): 8 µg/mL

Compound: CC(C)CCOc1ccc2ccccc2c1-c1c(OCc2cn(C[C@@H](CCCCN)NC(=O)Cc3ccc(Br)cc3)nn2)ccc2ccccc12.Cl
- MIC (Clostridioides difficile [1]): 64 µg/mL
- MIC (Clostridioides difficile [2]): 32 µg/mL
- MIC (Streptococcus pneumoniae): 32 µg/mL
- MIC (Staphylococcus aureus [3]): 4 µg/mL
- MIC (Staphylococcus aureus [4]): 8 µg/mL
- MIC (Enterococcus faecalis): 8 µg/mL

Compound: CC(C)CCOc1ccc2ccccc2c1-c1c(OCc2cn(C[C@@H](CCCCN)NC(=O)OCc3ccccc3)nn2)ccc2ccccc12.Cl
- MIC (Clostridioides difficile [1]): 32 µg/mL
- MIC (Clostridioides difficile [2]): 32 µg/mL
- MIC (Streptococcus pneumoniae): 16 µg/mL
- MIC (Staphylococcus aureus [3]): 4 µg/mL
- MIC (Staphylococcus aureus [4]): 8 µg/mL
- MIC (Enterococcus faecalis): 8 µg/mL

Compound: CC(C)CCOc1ccc2ccccc2c1-c1c(OCc2cn(C[C@@H](CCCCN)NC(=O)c3ccccc3)nn2)ccc2ccccc12.Cl
- MIC (Clostridioides difficile [1]): 32 µg/mL
- MIC (Clostridioides difficile [2]): 32 µg/mL
- MIC (Streptococcus pneumoniae): 16 µg/mL
- MIC (Staphylococcus aureus [3]): 8 µg/mL
- MIC (Staphylococcus aureus [4]): 8 µg/mL
- MIC (Enterococcus faecalis): 8 µg/mL

Compound: CC(C)CCOc1ccc2ccccc2c1-c1c(OCc2cn(C[C@@H](CCCCN)NC(=O)c3ccco3)nn2)ccc2ccccc12.Cl
- MIC (Clostridioides difficile [1]): 32 µg/mL
- MIC (Clostridioides difficile [2]): 16 µg/mL
- MIC (Streptococcus pneumoniae): 16 µg/mL
- MIC (Staphylococcus aureus [3]): 8 µg/mL
- MIC (Staphylococcus aureus [4]): 8 µg/mL
- MIC (Enterococcus faecalis): 8 µg/mL

Compound: CC(C)CCOc1ccc2ccccc2c1-c1c(OCc2cn(C[C@@H](CCCCN)NC(=O)[C@@H]3CCC(=O)N3)nn2)ccc2ccccc12.Cl
- MIC (Clostridioides difficile [1]): 64 µg/mL
- MIC (Clostridioides difficile [2]): 32 µg/mL
- MIC (Streptococcus pneumoniae): 32 µg/mL
- MIC (Staphylococcus aureus [3]): 16 µg/mL
- MIC (Staphylococcus aureus [4]): 16 µg/mL
- MIC (Enterococcus faecalis): 16 µg/mL
